Assay [1] has as its target p53‐hDM2 interaction (Homo sapiens, UniProt Q00987). The assay can be described thus: TR-FRET. The note with it: for IC50: IC50±SEM hDM2, 9-point curves in duplicates; for inhibition at 0.1 µM: read-out: Inhibition at 100 nM (%) hDM2. It counts as binding. On the technique in general: TR-FRET usually uses a lanthanide donor and a delayed reading to cut background.
Assay [2] has as its target T1, p53‐hDMX interaction (Homo sapiens, UniProt O15151).
T1 sequence (O15151 1-490): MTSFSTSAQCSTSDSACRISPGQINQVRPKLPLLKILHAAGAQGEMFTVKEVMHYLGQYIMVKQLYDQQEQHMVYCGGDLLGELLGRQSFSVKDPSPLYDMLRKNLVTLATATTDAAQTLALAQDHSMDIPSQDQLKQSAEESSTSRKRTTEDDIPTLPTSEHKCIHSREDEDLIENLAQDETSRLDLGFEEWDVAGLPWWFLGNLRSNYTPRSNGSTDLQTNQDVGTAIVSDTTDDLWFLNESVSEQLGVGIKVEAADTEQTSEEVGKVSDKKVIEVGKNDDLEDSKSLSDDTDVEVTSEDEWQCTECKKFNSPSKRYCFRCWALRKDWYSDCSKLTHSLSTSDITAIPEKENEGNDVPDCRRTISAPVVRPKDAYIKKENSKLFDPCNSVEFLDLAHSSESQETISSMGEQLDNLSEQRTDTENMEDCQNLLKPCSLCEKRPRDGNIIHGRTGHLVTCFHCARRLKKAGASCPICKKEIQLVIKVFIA
The assay can be described thus: TR-FRET. Format: binding. The note with it: for IC50: IC50±SEM hDMX, 9-point curves in duplicates; for inhibition at 0.1 µM: read-out: Inhibition at 100 nM (%) hDMX.

For assay [3], the system named is HCT116 cells. The assay can be described thus: RT-qPCR of p53 target genes p21 and hDM2. Format: cell-based, human. Conditions: 6 hours treatment, n=3. For orientation: Real-time PCR tracks product formation cycle by cycle.
The test system of assay [4] is p53wt HCT116 cells. The assay can be described thus: Western blot of p53 protein levels. Format: cell-based, human. The note with it: 6 hours treatment, 0.1 to 40 µM. The method in brief:
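p53wt HCT116 cells in exponential growth, seeded one day ahead, were exposed to test compound for 6 h without serum, then lysed in RIPA. SDS-PAGE, wet transfer to nitrocellulose, 5% BSA/TBS-T block 1 h RT. Anti-p53 and anti-GAPDH overnight at 4 °C, infrared anti-mouse secondary 1.5 h RT. Positive control was a reference hDM2 inhibitor. Three independent biological replicates.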

For assay [5], the system named is HCT116 cells. The assay can be described thus: MTS cell viability assay. Conditions: 3 days of incubation. It counts as cell-based, human. In a few lines:
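HCT116 cells (passages 47–50; DMEM, 10% heat-inactivated FCS, 37 °C, 5% CO₂) seeded at 3×10³ cells/well with test compound at various concentrations in serum-free medium for 8 h. Serum (10%) then added for 64 h more. MTS reagent added, absorbance read at 490 nm, % viability taken versus untreated cells. Two independent experiments, three technical replicates each.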

Molecules are shown by their SMILES. *1 amine or outer side, *2 acyl side, *3 side chain or, on linkers, in order; H or OH if unused. Where a SMILES comes first, the peptide text is derived from it. Bridges are numbered along the chain shown (N, C = ends). The star is where a group is joined. X1 = CC(C)C[C@@H](CNC(=O)N1C[C@@H](SCCCCCC[*:1])C[C@H]1C(N)=O)NC(=O)NC[C@H](CC(C)C)N[*:2]; X4 = CC(C)C[C@@H](CNC(=O)N1CCC[C@H]1C(N)=O)NC(=O)NC[C@H](CC(C)C)N*; X2 = CC(C)C[C@@H](CNC(=O)N[C@@H](C)CNC(=O)N1CCC[C@H]1C(N)=O)N*

In general, IC50 refers to the point on the concentration scale where inhibition reaches its midpoint. Usually inhibition stands for the drop in the measured response relative to a control, in per cent.

Chain of p53‐hDM2 interaction (Q00987 whole entry): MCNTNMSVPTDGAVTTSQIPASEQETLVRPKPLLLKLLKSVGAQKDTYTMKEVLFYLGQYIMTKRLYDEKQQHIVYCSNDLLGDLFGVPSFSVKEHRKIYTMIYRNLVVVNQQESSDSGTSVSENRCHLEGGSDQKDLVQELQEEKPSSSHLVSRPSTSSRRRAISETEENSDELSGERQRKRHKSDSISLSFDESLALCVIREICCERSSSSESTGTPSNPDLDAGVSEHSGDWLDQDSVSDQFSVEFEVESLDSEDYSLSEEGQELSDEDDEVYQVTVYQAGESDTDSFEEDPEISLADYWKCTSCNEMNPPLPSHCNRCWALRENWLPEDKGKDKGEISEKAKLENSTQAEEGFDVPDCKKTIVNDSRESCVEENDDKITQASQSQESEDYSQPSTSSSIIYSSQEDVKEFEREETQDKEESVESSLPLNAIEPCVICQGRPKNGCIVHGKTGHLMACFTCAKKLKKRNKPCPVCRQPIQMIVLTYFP

On to `CC(C)C[C@@H](CNC(=O)N[C@@H](C)CNC(=O)N1CCC[C@H]1C(N)=O)NC(=O)[C@H](C)NC(=O)[C@H](Cc1c[nH]c2ccccc12)NC(=O)[C@H](Cc1ccc(O)cc1)NC(=O)[C@H](CCC(=O)O)NC(=O)[C@H](C)NC(=O)[C@H](Cc1ccccc1)NC(=O)[C@H](CO)NC(=O)[C@@H](N)[C@@H](C)O` [Compound 3] (H-TSFAEYWA-X2), for which, in assay [1], the concentration for half-maximal inhibition (IC50) amounted to 54 ± 17 nM and the inhibition at 0.1 µM was 43%. For the same compound, in assay [2], the half-maximal inhibitory concentration (IC50) turned out to be 247 ± 42 nM and the inhibition at 0.1 µM worked out at 19%.
On the same counts, the results for `CC(C)C[C@@H](CNC(=O)N1CCC[C@H]1C(N)=O)NC(=O)NC[C@H](CC(C)C)NC(=O)[C@H](C)NC(=O)[C@H](Cc1c[nH]c2ccccc12)NC(=O)[C@H](Cc1ccc(O)cc1)NC(=O)[C@H](CCC(=O)O)NC(=O)[C@H](C)NC(=O)[C@H](Cc1ccccc1)NC(=O)[C@H](CO)NC(=O)[C@@H](N)[C@@H](C)O` [Compound 4] (H-TSFAEYWA-X4) are 6.13 ± 0.08 nM, 99%, 115 ± 5 nM and 46%.
`CC(C)C[C@H]1CNC(=O)N2C[C@H](C[C@H]2C(N)=O)SCCCCCCSC[C@H](NC(=O)[C@H](Cc2ccccc2)NC(=O)[C@H](CO)NC(=O)[C@@H](N)[C@@H](C)O)C(=O)N[C@@H](CCC(=O)O)C(=O)N[C@@H](Cc2ccc(O)cc2)C(=O)N[C@@H](Cc2c[nH]c3ccccc23)C(=O)N[C@@H](C)C(=O)N[C@@H](CC(C)C)CNC(=O)N1` [Compound 8 a] (H-TSFCEYWA; linker 4-C via X1): the half-maximal inhibitory concentration (IC50) in assay [1] came to 1.91 ± 0.05 nM; in assay [2] it was 75 ± 4 nM. The values for the inhibition at 0.1 µM in assay [1] and in assay [2] were 99% and 66%, respectively.
For the compound `CC(=O)N[C@@H](CCCCN)C(=O)N[C@H](C(=O)N[C@@H](Cc1ccccc1)C(=O)N[C@H]1CSCCCCCCS[C@H]2C[C@@H](C(N)=O)N(C2)C(=O)NC[C@H](CC(C)C)NC(=O)NC[C@H](CC(C)C)NC(=O)[C@H](C)NC(=O)[C@H](Cc2c[nH]c3ccccc23)NC(=O)[C@H](Cc2ccc(O)cc2)NC(=O)[C@H](CCC(=O)O)NC1=O)[C@@H](C)O` [Compound 10 a] (Ac-KTFCEYWA; linker 4-C via X1), the “mRNA of target genes p21 and hDM2 (RT-qPCR)” value in assay [3] was “dose‐dependent induction of mRNA of target genes p21 and hDM2”. Besides, the IC50 worked out at 3 ± 0.1 nM in assay [1] and 63 ± 12 nM in assay [2]. Further, the “p53 protein levels (western blot)” value in assay [4] is reported as “dose‐dependent increase of p53 levels”. The “viability of p53wt HCT116 cells (in words)” value in assay [5] is recorded as “effective in reducing the viability of p53wt HCT116 cells in a concentration‐dependent manner”.

Values taken from paper PMC11962346 (Chemistry (Weinheim an Der Bergstrasse, Germany), 2025).
